In ChEMBL document CHEMBL4052615, “Discovery of 4-amino-3-arylsulfoquinolines, a novel non-acetylenic chemotype of metabotropic glutamate 5 (mGlu5) receptor negative allosteric modulators” (Eur J Med Chem, 2017):

Each compound was assayed against Metabotropic glutamate receptor 5 (Homo sapiens, UniProt P41594) (assay: Displacement of [3H]M-MPEP from mGluR5 (unknown origin) at 1 uM measured after 60 mins relative to control).
Outline: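 Rat cerebrocortical membranes or membranes from A18 cells expressing human mGlu5a, incubated with [³H]M-MPEP and test compound at 1 µM in 50 mM Tris pH 7.6 with 2 mM MgCl₂ and 2 mM CaCl₂, 60 min at 25°C. Non-specific binding was taken with […]. Result is % displacement, run in duplicate or triplicate.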

Chain of Metabotropic glutamate receptor 5 (P41594 21-1212 limits assumed): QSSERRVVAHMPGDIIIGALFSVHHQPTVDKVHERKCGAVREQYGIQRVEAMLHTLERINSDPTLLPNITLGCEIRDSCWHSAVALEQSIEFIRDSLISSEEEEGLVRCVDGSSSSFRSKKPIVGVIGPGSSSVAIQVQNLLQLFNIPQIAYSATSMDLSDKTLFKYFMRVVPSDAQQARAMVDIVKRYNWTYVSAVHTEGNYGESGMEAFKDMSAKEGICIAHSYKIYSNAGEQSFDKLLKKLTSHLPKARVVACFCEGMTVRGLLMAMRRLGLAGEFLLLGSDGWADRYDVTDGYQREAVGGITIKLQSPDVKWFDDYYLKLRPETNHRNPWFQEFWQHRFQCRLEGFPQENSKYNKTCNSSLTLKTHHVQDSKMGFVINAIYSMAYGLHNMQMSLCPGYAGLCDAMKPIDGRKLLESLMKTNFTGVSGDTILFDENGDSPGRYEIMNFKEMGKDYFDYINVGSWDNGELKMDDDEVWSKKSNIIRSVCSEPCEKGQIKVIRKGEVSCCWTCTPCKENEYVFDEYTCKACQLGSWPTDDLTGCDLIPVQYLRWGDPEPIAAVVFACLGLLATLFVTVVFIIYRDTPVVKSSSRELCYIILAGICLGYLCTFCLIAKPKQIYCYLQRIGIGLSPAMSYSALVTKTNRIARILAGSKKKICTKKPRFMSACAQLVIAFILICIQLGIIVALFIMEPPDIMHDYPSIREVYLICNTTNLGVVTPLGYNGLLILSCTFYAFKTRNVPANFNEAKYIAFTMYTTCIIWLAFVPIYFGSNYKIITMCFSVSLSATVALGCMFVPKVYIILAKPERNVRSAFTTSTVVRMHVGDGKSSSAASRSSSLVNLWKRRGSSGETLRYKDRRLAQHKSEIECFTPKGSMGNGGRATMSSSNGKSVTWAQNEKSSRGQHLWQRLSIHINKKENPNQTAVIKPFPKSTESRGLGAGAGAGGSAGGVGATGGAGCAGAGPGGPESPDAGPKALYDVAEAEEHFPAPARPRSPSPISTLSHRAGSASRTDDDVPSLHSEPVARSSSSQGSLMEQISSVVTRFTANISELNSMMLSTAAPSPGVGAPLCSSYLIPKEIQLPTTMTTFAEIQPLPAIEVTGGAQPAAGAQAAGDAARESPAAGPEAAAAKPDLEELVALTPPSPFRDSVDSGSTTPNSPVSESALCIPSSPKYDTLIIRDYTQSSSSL

SMILES	inhibition
CC1CCN(c2c(S(=O)(=O)c3ccc(C#N)cc3)cnc3cc(Cl)ccc23)CC1	70%
Cc1ccc(S(=O)(=O)c2cnc3ccc(Cl)cc3c2N2CCC(C)CC2)cc1Cl	81%
COc1ccc2ncc(S(=O)(=O)c3ccc(C)c(F)c3)c(N3CCOCC3)c2c1	4%
COc1ccc(S(=O)(=O)c2cnc3ccc(F)cc3c2N2CCC(C)CC2)cc1OC	54%
Cc1ccc(S(=O)(=O)c2cnc3cc(Cl)ccc3c2N2CCOCC2)cc1F	38%
COc1ccc2ncc(S(=O)(=O)c3cc(C)cc(C)c3)c(N3CCC(C)CC3)c2c1	79%
COc1ccc(S(=O)(=O)c2cnc3ccc(Cl)cc3c2N2CCC(C)CC2)cc1Cl	46%
CC1CCN(c2c(S(=O)(=O)c3cc(Cl)cc(Cl)c3)cnc3ccc(F)cc23)CC1	69%
COc1cccc(S(=O)(=O)c2cnc3cc(Cl)ccc3c2N2CCC(C)CC2)c1	93%
COc1cccc(S(=O)(=O)c2cnc3ccc(C)cc3c2N2CCC(C)CC2)c1	96%
Cc1ccc2ncc(S(=O)(=O)c3ccc(C)c(F)c3)c(N3CCOCC3)c2c1	33%
Cc1ccc(S(=O)(=O)c2cnc3cc(F)ccc3c2N2CCOCC2)cc1C	74%
O=S(=O)(c1cc(Cl)cc(Cl)c1)c1cnc2cc(Cl)ccc2c1N1CCOCC1	85%
CC1CCN(c2c(S(=O)(=O)c3ccc(Cl)c(Cl)c3)cnc3c(F)cccc23)CC1	95%
Cc1ccc(S(=O)(=O)c2cnc3cc(Cl)ccc3c2N2CCC(C)CC2)cc1C	86%
CC1CCN(c2c(S(=O)(=O)c3cccc(Cl)c3)cnc3ccc(Cl)cc23)CC1	92%
Cc1ccc2ncc(S(=O)(=O)c3cccc(Cl)c3)c(N3CCOCC3)c2c1	44%
O=S(=O)(c1ccc(F)cc1)c1cnc2cc(F)ccc2c1N1CCOCC1	29%
CC1CCN(c2c(S(=O)(=O)c3ccc(C#N)cc3)cnc3ccc(Cl)cc23)CC1	31%
COc1ccc(S(=O)(=O)c2cnc3cc(F)ccc3c2N2CCOCC2)cc1OC	5%
N#Cc1cccc(S(=O)(=O)c2cnc3ccc(F)cc3c2N2CCOCC2)c1	25%
COc1ccc(S(=O)(=O)c2cnc3cc(Cl)ccc3c2N2CCOCC2)cc1	41%
O=S(=O)(c1ccc(Cl)cc1)c1cnc2c(F)cccc2c1N1CCOCC1	52%
O=S(=O)(c1cc(F)cc(F)c1)c1cnc2cc(F)ccc2c1N1CCOCC1	47.8 to 48%
O=S(=O)(c1ccc(F)c(F)c1)c1cnc2c(F)cccc2c1N1CCOCC1	57%

SMILES	inhibition
Cc1ccc(S(=O)(=O)c2cnc3c(F)cccc3c2N2CCOCC2)cc1F	73%
CCN1CCN(c2c(S(=O)(=O)c3ccccc3)cnc3ccccc23)CC1	1.7%
COc1ccc(S(=O)(=O)c2cnc3ccc(F)cc3c2N2CCC(C)CC2)cc1	85%
Cc1ccc2ncc(S(=O)(=O)c3ccc(Cl)cc3)c(N3CCOCC3)c2c1	89%
O=S(=O)(c1ccccc1)c1cnc2ccc(F)cc2c1N1CCOCC1	81%
Cc1ccc2ncc(S(=O)(=O)c3ccc(Cl)c(Cl)c3)c(N3CCC(C)CC3)c2c1	82%
COc1ccc2ncc(S(=O)(=O)c3cc(C)cc(C)c3)c(N3CCOCC3)c2c1	11%
COc1ccc2ncc(S(=O)(=O)c3ccccc3)c(N3CCOCC3)c2c1	65%
Cc1ccc(S(=O)(=O)c2cnc3cc(F)ccc3c2N2CCOCC2)cc1F	51%
Cc1ccc(S(=O)(=O)c2cnc3cc(F)ccc3c2N2CCC(C)CC2)cc1C	90%
Cc1ccc(S(=O)(=O)c2cnc3ccc(F)cc3c2N2CCC(C)CC2)cc1	91%
Cc1ccc(S(=O)(=O)c2cnc3cc(Cl)ccc3c2N2CCOCC2)cc1	12%
Cc1cc(C)cc(S(=O)(=O)c2cnc3cc(F)ccc3c2N2CCOCC2)c1	58%
COc1ccc(S(=O)(=O)c2cnc3ccc(C)cc3c2N2CCOCC2)cc1	26%
O=S(=O)(c1ccc(F)c(Cl)c1)c1cnc2cc(Cl)ccc2c1N1CCOCC1	83%
COc1ccc(S(=O)(=O)c2cnc3ccc(C)cc3c2N2CCC(C)CC2)cc1	62%
O=S(=O)(c1cc(F)cc(F)c1)c1cnc2cc(Cl)ccc2c1N1CCOCC1	67%
Cc1ccc2ncc(S(=O)(=O)c3cc(F)cc(F)c3)c(N3CCC(C)CC3)c2c1	72%
CC1CCN(c2c(S(=O)(=O)c3ccccc3)cnc3ccc(Cl)cc23)CC1	59%
Cc1ccc2ncc(S(=O)(=O)c3cccc(F)c3)c(N3CCOCC3)c2c1	10%
O=S(=O)(c1ccc(Cl)c(Cl)c1)c1cnc2ccc(Cl)cc2c1N1CCOCC1	63%
O=S(=O)(c1ccc(F)c(Cl)c1)c1cnc2c(F)cccc2c1N1CCOCC1	83%
CC1CCN(c2c(S(=O)(=O)c3cccc(C#N)c3)cnc3cc(F)ccc23)CC1	92 to 92.4%
CC1CCN(c2c(S(=O)(=O)c3cc(Cl)cc(Cl)c3)cnc3cc(F)ccc23)CC1	87%
N#Cc1ccc(S(=O)(=O)c2cnc3c(F)cccc3c2N2CCOCC2)cc1	6%

SMILES	inhibition
CC1CCN(c2c(S(=O)(=O)c3ccc(Cl)c(Cl)c3)cnc3cc(F)ccc23)CC1	94%
COc1ccc(S(=O)(=O)c2cnc3ccc(C)cc3c2N2CCOCC2)cc1Cl	58%
Cc1ccc2ncc(S(=O)(=O)c3ccc(Cl)c(Cl)c3)c(N3CCOCC3)c2c1	76%
Cc1ccc(S(=O)(=O)c2cnc3ccc(Cl)cc3c2N2CCOCC2)cc1F	23%
COc1cccc(S(=O)(=O)c2cnc3ccc(C)cc3c2N2CCOCC2)c1	65%
COc1cccc(S(=O)(=O)c2cnc3cc(F)ccc3c2N2CCC(C)CC2)c1	90%
Cc1ccc2ncc(S(=O)(=O)c3ccc(C)c(F)c3)c(N3CCC(C)CC3)c2c1	91%
O=S(=O)(c1ccc(F)c(F)c1)c1cnc2cc(F)ccc2c1N1CCOCC1	56%
O=S(=O)(c1cccc(F)c1)c1cnc2cc(F)ccc2c1N1CCSCC1	62.7%
COc1ccc2ncc(S(=O)(=O)c3cccc(F)c3)c(N3CCOCC3)c2c1	-3%
O=S(=O)(c1ccc(F)cc1)c1cnc2cc(F)ccc2c1N1CCSCC1	62.7%
Cc1cc(C)cc(S(=O)(=O)c2cnc3ccc(Cl)cc3c2N2CCOCC2)c1	14%
N#Cc1ccc(S(=O)(=O)c2cnc3ccc(Cl)cc3c2N2CCOCC2)cc1	4%
Cc1ccc2ncc(S(=O)(=O)c3ccccc3)c(N3CCC(C)CC3)c2c1	67%
NS(=O)(=O)N1CCN(c2c(S(=O)(=O)c3cc(F)cc(F)c3)cnc3cc(F)ccc23)CC1	6.4%
Cc1ccc(S(=O)(=O)c2cnc3ccc(Cl)cc3c2N2CCOCC2)cc1	84%
Cc1ccc(S(=O)(=O)c2cnc3cc(Cl)ccc3c2N2CCOCC2)cc1Cl	87%
Cc1cc(C)cc(S(=O)(=O)c2cnc3ccc(F)cc3c2N2CCOCC2)c1	43%
COc1ccc(S(=O)(=O)c2cnc3cc(Cl)ccc3c2N2CCOCC2)cc1OC	4%
Cc1cc(C)cc(S(=O)(=O)c2cnc3ccc(F)cc3c2N2CCC(C)CC2)c1	83%
O=S(=O)(c1ccc(Cl)c(Cl)c1)c1cnc2c(F)cccc2c1N1CCOCC1	86%
CC1CCN(c2c(S(=O)(=O)c3cccc(Cl)c3)cnc3ccc(F)cc23)CC1	92%
CC1CCN(c2c(S(=O)(=O)c3ccc(F)c(Cl)c3)cnc3cc(Cl)ccc23)CC1	94%
CN1CCN(c2c(S(=O)(=O)c3ccccc3)cnc3ccccc23)CC1	7.7%
CC1CCN(c2c(S(=O)(=O)c3ccccc3)cnc3cc(Cl)ccc23)CC1	93%

SMILES	inhibition
CC1CCN(c2c(S(=O)(=O)c3ccc(Cl)cc3)cnc3ccc(F)cc23)CC1	80%
NC(=O)C1CCN(c2c(S(=O)(=O)c3ccccc3)cnc3ccccc23)CC1	24.8%
CC1CCN(c2c(S(=O)(=O)c3ccc(F)cc3)cnc3c(F)cccc23)CC1	26%
Cc1ccc(S(=O)(=O)c2cnc3cc(F)ccc3c2N2CCC(C)CC2)cc1	88%
Cc1ccc(S(=O)(=O)c2cnc3cc(Cl)ccc3c2N2CCC(C)CC2)cc1	94%
CC1CCN(c2c(S(=O)(=O)c3cccc(F)c3)cnc3ccc(Cl)cc23)CC1	58%
Cc1ccc(S(=O)(=O)c2cnc3ccc(Cl)cc3c2N2CCC(C)CC2)cc1	95%
COc1ccc(S(=O)(=O)c2cnc3ccc(Cl)cc3c2N2CCOCC2)cc1OC	-2%
COc1ccc2ncc(S(=O)(=O)c3ccc(Cl)cc3)c(N3CCOCC3)c2c1	93%
COc1ccc2ncc(S(=O)(=O)c3ccc(OC)c(OC)c3)c(N3CCC(C)CC3)c2c1	-3%
CC1CCN(c2c(S(=O)(=O)c3cc(Cl)cc(Cl)c3)cnc3ccc(Cl)cc23)CC1	88%
COc1ccc(S(=O)(=O)c2cnc3cc(F)ccc3c2N2CCOCC2)cc1	23%
CC1CCN(c2c(S(=O)(=O)c3ccccc3)cnc3cc(F)ccc23)CC1	87%
COCC1CCN(c2c(S(=O)(=O)c3ccc(F)cc3)cnc3cc(F)ccc23)CC1	76.1%
COc1ccc2ncc(S(=O)(=O)c3ccc(OC)c(OC)c3)c(N3CCOCC3)c2c1	1%
Cc1ccc2ncc(S(=O)(=O)c3ccc(C#N)cc3)c(N3CCOCC3)c2c1	48%
Cc1cc(C)cc(S(=O)(=O)c2cnc3cc(F)ccc3c2N2CCC(C)CC2)c1	80%
Cc1ccc(S(=O)(=O)c2cnc3ccc(C)cc3c2N2CCC(C)CC2)cc1	82%
COCC1CCN(c2c(S(=O)(=O)c3cccc(C#N)c3)cnc3cc(F)ccc23)CC1	91%
COc1ccc2ncc(S(=O)(=O)c3ccc(C#N)cc3)c(N3CCOCC3)c2c1	2%
Cc1ccc2ncc(S(=O)(=O)c3ccc(F)c(Cl)c3)c(N3CCC(C)CC3)c2c1	93%
Cc1ccc2ncc(S(=O)(=O)c3cc(Cl)cc(Cl)c3)c(N3CCOCC3)c2c1	70%
Cc1ccc(S(=O)(=O)c2cnc3cc(F)ccc3c2N2CCOCC2)cc1Cl	84%
